Test results published in ChEMBL document CHEMBL5303300, “EUbOPEN Chemogenomics Library - Multiplex” (2023).
Values joined by “and” are separate entries in the source; they are usually repeats but may differ in a detail not shown here. Identical values can stand only once.

Test system: Fibroblast
Assay: Multiplex assay against human fibroblast
Assay type: toxicity, cell-based
Settings: number of replicates 2
Procedure, shortened: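 Hoechst33342, BioTracker Green Microtubule Cytoskeleton Dye, MitoTracker Red and Annexin V Alexa Fluor 680 were added to live cells at seeding, and imaging on a CQ1 microscope at 37°C and 5% CO2 followed compound addition. Gating by CellPathfinder machine learning separated cells into Hoechst high-intensity objects or normal cells, then normal cells into healthy, pyknosed or fragmented nuclei, then pyknosed cells into mitotic or apoptotic. Per cents of healthy-nucleus cells are reported for the tubulin, mitochondrial-mass and membrane-permeability phenotypes.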

[1] = 12 h, 1 µM, compound concentration 1 uM
[2] = 12 h, 10 µM, compound concentration 10 uM
[3] = 24 h, 1 µM, compound concentration 1 uM
[4] = 24 h, 10 µM, compound concentration 10 uM
[5] = 48 h, 1 µM, compound concentration 1 uM
[6] = 48 h, 10 µM, compound concentration 10 uM

Cc1cccc(S(=O)(=O)N(C)[C@H](C)CCN2CCC(C)CC2)c1.Cl
Population Apoptotic (%) [1]: 34% and 44%
Population Fragmented Nuclei (%) [1]: 11% and 9%
Population Healthy Nuclei (%) [1]: 67% and 73%
Population Hoechst High Intensity Objects (%) [1]: 0%
Population Membrane Permeable-Phenotype (%) [1]: 8% and 4%
Population Mitochondria Different-Phenotype (%) [1]: 1% and 3%
Population Mitotic Cells (%) [1]: 65% and 55%
Population Normal (%) [1]: 100%
Population Pyknosed Nuclei (%) [1]: 20% and 17%
Population Tubulin-Different-Phenotype (%) [1]: 16% and 10%
Total Cell Count [1]: 140 and 163
Population Apoptotic (%) [2]: 42% and 46%
Population Fragmented Nuclei (%) [2]: 16% and 8%
Population Healthy Nuclei (%) [2]: 70% and 80%
Population Hoechst High Intensity Objects (%) [2]: 0%
Population Membrane Permeable-Phenotype (%) [2]: 6% and 4%
Population Mitochondria Different-Phenotype (%) [2]: 2% and 1%
Population Mitotic Cells (%) [2]: 57% and 53%
Population Normal (%) [2]: 100%
Population Pyknosed Nuclei (%) [2]: 13% and 10%
Population Tubulin-Different-Phenotype (%) [2]: 35% and 13%
Total Cell Count [2]: 187 and 145
Population Apoptotic (%) [3]: 50% and 54%
Population Fragmented Nuclei (%) [3]: 16% and 13%
Population Healthy Nuclei (%) [3]: 61% and 71%
Population Hoechst High Intensity Objects (%) [3]: 1% and 0%
Population Membrane Permeable-Phenotype (%) [3]: 8% and 2%
Population Mitochondria Different-Phenotype (%) [3]: 1% and 0%
Population Mitotic Cells (%) [3]: 50% and 45%
Population Normal (%) [3]: 98% and 100%
Population Pyknosed Nuclei (%) [3]: 22% and 15%
Population Tubulin-Different-Phenotype (%) [3]: 14% and 9%
Total Cell Count [3]: 144 and 156
Population Apoptotic (%) [4]: 50% and 53%
Population Fragmented Nuclei (%) [4]: 13% and 9%
Population Healthy Nuclei (%) [4]: 76% and 81%
Population Hoechst High Intensity Objects (%) [4]: 0%
Population Membrane Permeable-Phenotype (%) [4]: 6% and 1%
Population Mitochondria Different-Phenotype (%) [4]: 2% and 0%
Population Mitotic Cells (%) [4]: 50% and 46%
Population Normal (%) [4]: 100%
Population Pyknosed Nuclei (%) [4]: 10% and 9%
Total Cell Count [4]: 177 and 144
Population Apoptotic (%) [5]: 58% and 73%
Population Fragmented Nuclei (%) [5]: 15%
Population Healthy Nuclei (%) [5]: 63% and 72%
Population Hoechst High Intensity Objects (%) [5]: 0%
Population Membrane Permeable-Phenotype (%) [5]: 4% and 1%
Population Mitochondria Different-Phenotype (%) [5]: 2% and 0%
Population Mitotic Cells (%) [5]: 41% and 26%
Population Normal (%) [5]: 100%
Population Pyknosed Nuclei (%) [5]: 20% and 11%
Total Cell Count [5]: 139 and 160
Population Apoptotic (%) [6]: 54% and 72%
Population Fragmented Nuclei (%) [6]: 20% and 11%
Population Healthy Nuclei (%) [6]: 74% and 81%
Population Hoechst High Intensity Objects (%) [6]: 0%
Population Membrane Permeable-Phenotype (%) [6]: 2%
Population Mitochondria Different-Phenotype (%) [6]: 0%
Population Mitotic Cells (%) [6]: 45% and 27%
Population Normal (%) [6]: 100%
Population Pyknosed Nuclei (%) [6]: 5% and 7%
Total Cell Count [6]: 185 and 152

CN(C)CCN(Cc1ccc(-c2ccc(CNCCc3ccccc3)cc2)cc1)C(=O)CCC1CCCC1.Cl.Cl
Population Apoptotic (%) [1]: 25% and 30%
Population Fragmented Nuclei (%) [1]: 20% and 26%
Population Healthy Nuclei (%) [1]: 56% and 57%
Population Hoechst High Intensity Objects (%) [1]: 0%
Population Membrane Permeable-Phenotype (%) [1]: 3% and 4%
Population Mitochondria Different-Phenotype (%) [1]: 11% and 14%
Population Mitotic Cells (%) [1]: 74% and 69%
Population Normal (%) [1]: 100% and 99%
Population Pyknosed Nuclei (%) [1]: 22% and 16%
Population Tubulin-Different-Phenotype (%) [1]: 68% and 55%
Total Cell Count [1]: 254 and 325
Population Apoptotic (%) [2]: 84% and 86%
Population Fragmented Nuclei (%) [2]: 4% and 8%
Population Healthy Nuclei (%) [2]: 3% and 1%
Population Hoechst High Intensity Objects (%) [2]: 2% and 0%
Population Mitotic Cells (%) [2]: 15% and 13%
Population Normal (%) [2]: 97% and 99%
Population Pyknosed Nuclei (%) [2]: 92% and 90%
Population Tubulin-Different-Phenotype (%) [2]: 50% and 100%
Total Cell Count [2]: 199 and 160
Population Apoptotic (%) [3]: 55% and 66%
Population Fragmented Nuclei (%) [3]: 13% and 19%
Population Healthy Nuclei (%) [3]: 67% and 68%
Population Hoechst High Intensity Objects (%) [3]: 0%
Population Membrane Permeable-Phenotype (%) [3]: 3% and 1%
Population Mitochondria Different-Phenotype (%) [3]: 23% and 29%
Population Mitotic Cells (%) [3]: 44% and 33%
Population Normal (%) [3]: 99%
Population Pyknosed Nuclei (%) [3]: 18% and 11%
Population Tubulin-Different-Phenotype (%) [3]: 72% and 60%
Total Cell Count [3]: 239 and 294
Population Apoptotic (%) [4]: 87% and 90%
Population Fragmented Nuclei (%) [4]: 6% and 12%
Population Healthy Nuclei (%) [4]: 1%
Population Hoechst High Intensity Objects (%) [4]: 1%
Population Membrane Permeable-Phenotype (%) [4]: 33%
Population Mitotic Cells (%) [4]: 12% and 9%
Population Normal (%) [4]: 98%
Population Pyknosed Nuclei (%) [4]: 92% and 85%
Total Cell Count [4]: 199 and 156
Population Apoptotic (%) [5]: 86% and 65%
Population Fragmented Nuclei (%) [5]: 19% and 27%
Population Healthy Nuclei (%) [5]: 74% and 66%
Population Hoechst High Intensity Objects (%) [5]: 0%
Population Membrane Permeable-Phenotype (%) [5]: 1%
Population Mitochondria Different-Phenotype (%) [5]: 9% and 11%
Population Mitotic Cells (%) [5]: 13% and 35%
Population Normal (%) [5]: 100%
Population Pyknosed Nuclei (%) [5]: 5% and 6%
Population Tubulin-Different-Phenotype (%) [5]: 41% and 38%
Total Cell Count [5]: 255 and 321
Population Apoptotic (%) [6]: 83% and 93%
Population Fragmented Nuclei (%) [6]: 12% and 22%
Population Healthy Nuclei (%) [6]: 6% and 13%
Population Hoechst High Intensity Objects (%) [6]: 0%
Population Membrane Permeable-Phenotype (%) [6]: 8% and 14%
Population Mitochondria Different-Phenotype (%) [6]: 41% and 19%
Population Mitotic Cells (%) [6]: 16% and 7%
Population Normal (%) [6]: 100%
Population Pyknosed Nuclei (%) [6]: 81% and 63%
Population Tubulin-Different-Phenotype (%) [6]: 50% and 76%
Total Cell Count [6]: 200 and 157
